The nature of data set [1]: Inhibition of full length recombinant Plasmodium vivax SUB1 expressed in Drosophila S2 cells using Dabsyl-KLVGADDV-SLA-EDANS as substrate measured every 2 mins for 1 hr by FRET assay.
In data set [2] the target is T1, Subtilisin-like protease 1 (Plasmodium falciparum, UniProt O61142).
T1 sequence (O61142 whole entry): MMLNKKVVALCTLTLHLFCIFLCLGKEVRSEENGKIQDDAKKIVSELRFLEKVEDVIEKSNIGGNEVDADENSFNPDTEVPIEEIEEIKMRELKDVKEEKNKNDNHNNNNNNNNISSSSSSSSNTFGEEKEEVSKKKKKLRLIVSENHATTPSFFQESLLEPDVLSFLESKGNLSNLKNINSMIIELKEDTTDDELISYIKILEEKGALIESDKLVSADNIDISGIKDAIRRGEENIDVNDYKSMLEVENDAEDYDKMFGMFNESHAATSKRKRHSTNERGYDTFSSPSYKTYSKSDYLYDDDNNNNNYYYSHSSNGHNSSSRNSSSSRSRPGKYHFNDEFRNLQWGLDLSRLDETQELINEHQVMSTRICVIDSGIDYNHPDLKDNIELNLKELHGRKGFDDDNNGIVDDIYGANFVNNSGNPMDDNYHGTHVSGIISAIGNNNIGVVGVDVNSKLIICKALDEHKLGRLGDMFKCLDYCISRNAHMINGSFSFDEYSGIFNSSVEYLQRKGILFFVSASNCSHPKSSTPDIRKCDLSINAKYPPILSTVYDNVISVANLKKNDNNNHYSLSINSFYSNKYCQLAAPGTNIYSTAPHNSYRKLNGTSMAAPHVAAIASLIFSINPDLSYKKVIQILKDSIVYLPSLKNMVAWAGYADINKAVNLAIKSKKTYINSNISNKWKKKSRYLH
Kind of data set: Inhibition of full length recombinant Plasmodium falciparum SUB1 using Dabsyl-KLVSADNIDIS-EDANS as substrate measured every 2 mins for 1 hr by FRET assay.

The subject of data set [3] is Plasmodium falciparum. Kind of data set: Antiparasitic activity against Plasmodium falciparum infected in human Erythrocyte assessed as inhibition of merozoite egress from human Erythrocyte at 100 uM measured for 8 hrs by flow cytometry analysis relative to control. It counts as functional. Put shortly: (§1)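 P. falciparum cultured in human RBCs, RPMI 1640 with 25 mM HEPES, 2.5% Albumax II, 100 μM hypoxanthine, 37 °C, 5% O2/5% CO2. Sorbitol-synchronized, plasmion-enriched late schizonts at 2% hematocrit, 1% parasitemia exposed to compound for 8 h. Fixed in glutaraldehyde, permeabilized, RNase-treated, stained with YOYO-1. Ring parasitemia by flow cytometry (100,000 events) vs DMSO. Triplicate; IC50 from 16 concentrations, 180 to 0.8 μM.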

Data set [4] can be described thus: Selectivity ratio of IC50 for inhibition of full length recombinant Plasmodium vivax SUB1 expressed in Drosophila S2 cells using Dabsyl-KLVGADDV-SLA-EDANS as substrate to IC50 for inhibition of full length recombinant Plasmodium falciparum SUB1 using Dabsyl-KLVSADNIDIS-EDANS as substrate.
Data set [5] is filed under the species Sus scrofa. Kind of data set: Inhibition of porcine Pancreas trypsin using Nalpha-benzoyl-L-arginine-p-nitroanilide hydrochloride preincubated with compound for 15 mins followed by substrate addition and measured after 1 hr. The conditions noted are these: time 75.0 min. The essentials: (§2)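 Enzyme in 100 mM Tris-HCl pH 8.0, 20 mM CaCl2: trypsin 5 μg/mL, chymotrypsin 0.5 μg/mL or elastase 5 μg/mL. Mixed with compound (2 μL of 10 mM stock into 98 μL) and preincubated 15 min. p-Nitroanilide substrate then added to 1 mM final. Absorbance at 405 nm followed for 1 h; DMSO and 2 mM PMSF as controls; triplicate.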

The next data set is filed under the species Bos taurus. Kind of data set: Inhibition of bovine Pancreas chymotrypsin using Nalpha-succinyl-Ala-Ala-Pro-phe-p-nitroanilide preincubated with compound for 15 mins followed by substrate addition and measured after 1 hr. To be noted: time 75.0 min. The essentials: as §2
The species named for data set [6] is Sus scrofa. Kind of data set: Inhibition of porcine Pancreas elastase using Nalpha-succinyl-Ala-Ala-Ala-p-nitroanilide preincubated with compound for 15 mins followed by substrate addition and measured after 1 hr relative to control. The conditions noted are these: time 75.0 min. Put shortly: as §2
Data set [7] can be described thus: Inhibition of porcine Pancreas elastase using Nalpha-succinyl-Ala-Ala-Ala-p-nitroanilide preincubated with compound for 15 mins followed by substrate addition and measured after 1 hr. Details: species or system Sus scrofa. Put shortly:
as §2

Data set [8] in a line: Selectivity ratio, ratio of IC50 for porcine Pancreas elastase to IC50 for Plasmodium vivax SUB1.
The nature of data set [9]: Selectivity ratio, ratio of IC50 for porcine Pancreas elastase to IC50 for Plasmodium falciparum SUB1.
Data set [10] in a line: Inhibition of elastase (unknown origin). Details: species or system Homo sapiens.
Data set [11] can be described thus: Metabolic stability in human serum measured after 24 hrs by LC-MS analysis. It counts as ADME, cell-free. To be noted: read-out: Stability. The essentials:
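Pooled human serum prewarmed 20 min at 37 °C; peptide added to 0.6 mM final. Aliquots taken over 0-24 h and proteins precipitated with MeCN/H2O/formic acid. Supernatant lyophilized and analysed by LC-SWATH-MS. Intact peak area expressed as % of the 0 h value. Two independent experiments in duplicate, mean ± SEM.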

The subject of data set [12] is Subtilisin-like protease 1 (Plasmodium vivax). The data set can be described thus: Binding affinity to Plasmodium vivax SUB1 using Dabsyl-KLVGADDV-SLA-EDANS as substrate using catalytic domain assessed as bound half life by jump dilution assay.
Data set [13] has the same test system. Kind of data set: Binding affinity to Plasmodium vivax SUB1 catalytic domain assessed as thermal stabilization by measuring change in melting temperature by differential scanning fluorimetry.
Data set [14] shares this test system. Kind of data set: Binding affinity to Plasmodium vivax SUB1 using Dabsyl-KLVGADDV-SLA-EDANS as substrate using catalytic domain assessed as dissociation constant (Koff) by jump dilution assay.
For data set [15], the system named is Plasmodium falciparum. Kind of data set: Antiparasitic activity against Plasmodium falciparum infected in human Erythrocyte assessed as inhibition of merozoite egress from human Erythrocyte measured for 8 hrs by flow cytometry analysis. It counts as functional, organism-based. The essentials:
as §1
In general terms: A flow cytometer gives signals particle by particle.

For data set [16], the system named is Plasmodium falciparum. The data set can be described thus: Antiparasitic activity against Plasmodium falciparum infected in human Erythrocyte assessed as inhibition of merozoite egress from human Erythrocyte at 25 uM measured for 8 hrs by flow cytometry analysis relative to control. It counts as functional. Put shortly:
as §1

Data set [17] deals with Plasmodium falciparum. The data set can be described thus: Antiparasitic activity against synchronous parasite Plasmodium falciparum infected in human Erythrocyte at 100 uM incubated for 28 hrs followed by compound washout and measured after 38 hrs. It counts as functional. Put shortly: (§3)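 Trophogony off-target check: synchronous 0-3 h post-invasion rings (2% hematocrit, 1% parasitemia) exposed to compound or matched DMSO (1% or 0.25% final) for 28 h. Cells then washed and recultured without compound for 38 h. Parasitemia read by YOYO-1 flow cytometry; growth inhibition expressed relative to DMSO.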

The test system of data set [18] is Plasmodium falciparum. The data set can be described thus: Antiparasitic activity against synchronous parasite Plasmodium falciparum infected in human Erythrocyte at 25 uM incubated for 28 hrs followed by compound washout and measured after 38 hrs. It counts as functional. Put shortly:
as §3

A short description of data set [19]: Selectivity index, ratio of INH for antiparasitic activity against Plasmodium falciparum infected in human Erythrocyte assessed as inhibition of merozoite egress from human Erythrocyte at 25 uM to INH for antiparasitic activity against synchronous parasite Plasmodium falciparum infected in human Erythrocyte at 25 uM. It counts as functional. The essentials:
(§4)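 SI = 1 − (% trophogony inhibition / % T0-T8 egress inhibition), each at the same concentration. Trophogony arm: 0-3 h rings, 28 h exposure, washout, 38 h regrowth. Egress arm: late schizonts, 8 h exposure. Both read as parasitemia by flow cytometry vs DMSO.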

A short description of data set [20]: Selectivity index, ratio of INH for antiparasitic activity against Plasmodium falciparum infected in human Erythrocyte assessed as inhibition of merozoite egress from human Erythrocyte at 100 uM to INH for antiparasitic activity against synchronous parasite Plasmodium falciparum infected in human Erythrocyte at 100 uM. It counts as functional. The essentials: as §4

Two molecules from ChEMBL document CHEMBL5512639, “Insights from structure-activity relationships and the binding mode of peptidic α-ketoamide inhibitors of the malaria drug target subtilisin-like SUB1” (Eur J Med Chem, 2024) can be followed below.

Calls of active or inactive are those of the source. The calls are words filed in the database; no cut-off is given here. Numbered stars: 1 amine (or outer) side, 2 acyl side, 3 side chain; on linkers, the order of the positions; unused ones are H or OH. Square brackets hold non-standard residues; d marks the D form. Peptide text beside a SMILES is read from it. Gly(cPent) = N[C@H](C(=O)O)C1CCCC1; X1 = C[C@H](N[*:1])C(=O)C(=O)[*:2]

One may read the IC50 as the concentration that inhibits the measured activity by half. Usually inhibition stands for the relative decrease from the control value, in per cent. In general, ΔTm refers to the shift of the melting midpoint relative to a reference. On to `C=CCOC(=O)CC[C@H](NC(=O)[C@H](CC(=O)O)NC(=O)C(=O)[C@H](C)NC(=O)[C@H](C)NC(=O)[C@@H](NC(=O)[C@@H](NC(C)=O)C1CCCC1)[C@@H](C)O)C(N)=O`, for which the concentration for half-maximal inhibition (IC50) was 50 nM in data set [1], 570 nM in [2], 36000 nM in data set [7] and 820 nM in data set [10]. In addition, in the data set with Plasmodium falciparum [3], the inhibition at 100 µM is 37%. Besides, the Ratio IC50 was 9 in [4], 720 in data set [8] and 63 in [9]. In addition, the inhibition result in the data set listed under Sus scrofa [5] and in the data set filed under Bos taurus was “inactive” throughout. For the same molecule, the inhibition result in the data set filed under Sus scrofa [6] was “Active”. In addition, the remaining at 24 h in data set [11] is approximately 95%. In addition, the T1/2 in data set [12] turned out to be 30 min. In addition, in [13], the ΔTm turned out to be 14.3 °C. Moreover, the K in data set [14] was 0.023 min⁻¹.

For `CC(=O)N[C@H](C(=O)N[C@H](C(=O)N[C@@H](C)C(=O)N[C@@H](C)C(=O)C(=O)N[C@@H](CC(=O)O)C(=O)N[C@H](C(N)=O)C1CCCC1)[C@@H](C)O)C1CCCC1` (Ac-[Gly(cPent)]TA[X1]D[Gly(cPent)]-NH2), the values for the concentration for half-maximal inhibition (IC50) (in data set [1]; in data set [2]; in the data set with Plasmodium falciparum [15]) were 12 nM, 10 nM and 22600 nM, respectively. In addition, the inhibition at 100 µM with Plasmodium falciparum [3] amounted to 100%. Also, in the data set with Plasmodium falciparum [16], the inhibition at 25 µM is 60%. Moreover, the results for the Activity with Plasmodium falciparum [17] and with Plasmodium falciparum [18] were 6% and 0%, respectively. Besides, the “Selectivity Index” value is listed as 1 in data set [19] and 0.94 in [20]. In addition, the ΔTm in data set [13] came out at 12.7 °C.
